TRPC4 PAM: allosterically enhances the mouse TRPC4 cation channel; 310,000 compounds, 0.42% hits; Q9QUQ5; B-score at 10 µM; HEK293 TRPC4beta/mu-opioid, DAMGO EC20, Fluo-4 Ca2+ flux; hits give high values;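 active = B-score of calcium response area above 5 SD of library B-scores, with initial fluorescence ratio within 5 SD of library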;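 note: B-score of integrated fluorescence ratio over time as area under calcium response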
TRPC4 act: activators of mouse TRPC4 channel; Q9QUQ5; HEK293 TRPC4beta/mu-opioid, Fluo4 calcium fluorescence; hits give high values; B-score at 10 µM; 310,000 compounds, 0.49% hits; AID 2237;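 active = B-score above 5 SD of library B-scores, and initial fluorescence ratio not above library mean plus 5 SD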;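 note: positive B-score marks a calcium rise read as TRPC4 activation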
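Material: TRPC4beta and mu-opioid receptor HEK293 stable cells | Incubation: 45 min room-temperature Fluo4 loading, 110 s read | Detection: Kinetic Fluo4 calcium fluorescence | Measure: Integrated baseline-normalised fluorescence ratio, converted to per-well B score | Benchmarks: Low control buffer alone, high control maximal DAMGO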
TRPC6 inh: blocks the mouse TRPC6 cation channel; Q61143; HEK293-TRPC6, membrane potential dye, ACh-evoked depolarization; hits give low values; B-score at 10 µM; 310,000 compounds, 1.1% hits; AID 2553;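 active = B-score under library mean minus 3 SD, initial fluorescence not abnormally high, positive integrated signal ratio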;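 note: B-score derived from integrated fluorescence ratio over the kinetic read; more negative B-score means stronger inhibition of depolarization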
Target sequence (Q61143 whole entry, looked up): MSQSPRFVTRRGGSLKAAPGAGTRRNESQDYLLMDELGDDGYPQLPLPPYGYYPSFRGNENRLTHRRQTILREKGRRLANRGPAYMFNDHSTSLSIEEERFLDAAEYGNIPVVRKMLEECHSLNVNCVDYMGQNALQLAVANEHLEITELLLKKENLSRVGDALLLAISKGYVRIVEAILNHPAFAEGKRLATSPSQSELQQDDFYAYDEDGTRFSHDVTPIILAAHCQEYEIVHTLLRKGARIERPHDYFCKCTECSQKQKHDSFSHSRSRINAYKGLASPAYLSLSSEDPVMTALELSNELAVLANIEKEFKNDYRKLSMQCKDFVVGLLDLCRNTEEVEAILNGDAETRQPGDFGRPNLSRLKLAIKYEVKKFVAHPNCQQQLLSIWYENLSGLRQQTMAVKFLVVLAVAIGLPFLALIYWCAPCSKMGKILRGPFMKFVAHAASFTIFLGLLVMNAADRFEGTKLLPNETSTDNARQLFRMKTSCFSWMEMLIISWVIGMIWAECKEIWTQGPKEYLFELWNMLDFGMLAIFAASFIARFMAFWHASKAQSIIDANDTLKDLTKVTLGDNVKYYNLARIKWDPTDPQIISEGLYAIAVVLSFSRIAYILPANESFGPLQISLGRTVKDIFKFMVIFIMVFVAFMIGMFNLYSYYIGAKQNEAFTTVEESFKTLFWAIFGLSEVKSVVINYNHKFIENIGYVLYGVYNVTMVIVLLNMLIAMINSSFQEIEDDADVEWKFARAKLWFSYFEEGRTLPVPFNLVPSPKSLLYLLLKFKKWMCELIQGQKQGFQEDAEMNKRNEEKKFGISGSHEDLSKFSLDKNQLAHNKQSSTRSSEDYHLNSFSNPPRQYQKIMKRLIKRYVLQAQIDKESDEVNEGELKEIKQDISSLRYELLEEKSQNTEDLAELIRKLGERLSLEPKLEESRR
TRPC4 inh: inhibitors of mouse TRPC4 channel; Q9QUQ5; AID 2247; B-score at 10 µM; 300,000 compounds, 0.39% hits; HEK293 TRPC4beta/mu-opioid, DAMGO-evoked Fluo4 calcium flux; hits give low values;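 active = B-score over 3 SD under the library average, no early fluorescence shift, positive overall ratio signal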
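Assay system: TRPC4beta/mu-opioid receptor HEK293 cell line; compound dosing: single concentration per test compound; detection: Fluo4 Ca2+ flux fluorescence; evaluation: per-well B score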
TRPC6 act: mouse TRPC6 channel activation. Q61143. HEK293-TRPC6 membrane potential dye fluorescence; hits give high values. B-score at 10 µM. 310,000 compounds, 0.13% hits. AID 2550;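 active = B-score of the integrated fluorescence ratio above library mean plus 3 SD, and starting fluorescence ratio within library mean plus 5 SD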;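 note: higher score means more depolarization so channel activation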
TRPC4 spec 2: second selectivity test of TRPC6 inhibitors: effect on mouse TRPC4 | shares compounds with TRPC6 inh | HEK293 TRPC4/MOR, membrane potential dye fluorescence; channel activated by saturating DAMGO dose | inhibition, % at 10 µM | 920 compounds, 42% hits | AID 2776;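 active = compounds whose fluorescence signal differed from control wells by over 3 SD, either direction, in both duplicate plates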
TRPC4 spec: selectivity of TRPC6 inhibitors: effect on mouse TRPC4 | shares compounds with TRPC6 inh | HEK293 TRPC4/mu-opioid, membrane potential fluorescence | activity change, negative = inhibition, % at 10 µM | 920 compounds, 61% hits | AID 2777;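 active = rise or fall in signal beyond 3 SD of buffer-only wells in both replicate plates, either sign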;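 note: integrated kinetic ratio of fluorescence range over baseline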
HEK293 MPD ctr 2-1: second check of TRPC6 inhibitor effects in parental HEK293 cells. shares compounds with TRPC6 inh. parental HEK293 membrane potential dye fluorescence; maximal acetylcholine challenge after compound addition. signal change vs control, % at 10 µM. 920 compounds, 31% hits. AID 2779;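 active = membrane potential signal moving either way by over 3 SD of the maximum-effect control, in both duplicate plates, meaning non-specific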
HEK293 MPD ctr-1: parental HEK293 nonspecific activity of TRPC6 inhibitors; shares compounds with TRPC6 inh; parental HEK293 membrane potential dye fluorescence; membrane potential signal change, % at 10 µM; 920 compounds, 60% hits; AID 2780;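 active = membrane potential signal shifting up or down by more than 3 SD of buffer-only wells, on both duplicate plates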
HEK293 MPD ctr-2: parental HEK293 nonspecific activity of TRPC6 modulators | 2,400 compounds, 51% hits | membrane potential signal change, % at 10 µM | membrane potential dye fluorescence | shares compounds with TRPC6 inh | AID 488924;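 active = membrane potential signal moves up or down beyond 5 SD from buffer-only wells, on both duplicate plates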
HEK293 MPD ctr 2-2: parental HEK293 nonspecific activity of TRPC6 modulators, second screen. AID 488926. membrane potential dye fluorescence; after compound, maximal acetylcholine stimulation. 2,400 compounds, 14% hits. shares compounds with TRPC6 inh. inhibition, % at 10 µM;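 active = membrane potential signal drops by more than 5 SD from the mean control signal, in both duplicate plates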;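 note: plate controls were acetylcholine ECmax control wells for no effect and buffer only wells for full effect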
TRPC4 ctr mod: selectivity of TRPC6 modulators against mouse TRPC4; 2,400 compounds, 69% hits; percent change from control (negative = decrease, positive = increase), % at 10 µM; HEK293 TRPC4/mu-opioid, membrane potential fluorescence; shares compounds with TRPC6 inh;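 active = membrane potential signal moved up or down beyond 5 SD of buffer control wells, in both duplicate plates, actives on both sides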;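 note: plate controls were assay buffer wells for no effect and DAMGO maximal-effect wells for full effect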
TRPC4/MOR inh 2: mouse TRPC4 off-target activity of TRPC6 modulators, second screen; shares compounds with TRPC6 inh; HEK293 TRPC4/mu-opioid, membrane potential dye fluorescence; stimulated with maximal-effect DAMGO; inhibition, % at 10 µM; 2,400 compounds, 55% hits; AID 488928;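 active = drop in membrane potential signal beyond 5 SD of the control wells in both duplicate plates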;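 note: TRPC4 counter screen for TRPC6 hits run under conditions tuned for TRPC6 not TRPC4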
TRPC6 block conf: mouse TRPC6 inhibitor confirmation; shares compounds with TRPC6 inh; HEK293-TRPC6, membrane potential dye, ACh-evoked depolarization; inhibition, % at 10 µM; 3,300 compounds, 43% hits; AID 488960;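 active = fluorescence ratio falls more than 5 SD below the full-stimulation control mean, in both duplicate runs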;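 note: integrated fluorescence ratio of peak minus minimum over baseline after agonist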
TRPC6 act confirm: mouse TRPC6 activator confirmation. 2,800 compounds, 11% hits. shares compounds with TRPC6 inh. AID 488961. HEK293-TRPC6 membrane potential dye fluorescence, FDSS. activation, % at 10 µM;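 active = ratio signal rise beyond 5 SD above unstimulated control wells' mean, seen in both duplicate runs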;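 note: plate controls were buffer EC0 wells for no effect and acetylcholine ECmax response for full effect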
Active calls of the source: *. An excerpt weighted towards active compounds, which were near 2.3% of everything screened.

How did CCC(CC)COC(=O)C(C#N)c1nc2ccccc2nc1N1CCN(CC)CC1 (configuration not stated) do in these assays?
TRPC4 PAM: inactive; TRPC4 act: inactive; TRPC6 inh: -9.8*; TRPC4 inh: inactive; TRPC6 act: inactive; TRPC4 spec 2: 50%*; TRPC4 spec: inactive; HEK293 MPD ctr 2-1: inactive; HEK293 MPD ctr-1: inactive; TRPC6 block conf: 63%*; TRPC6 act confirm: inactive

How did COc1ccc(-c2csc(N(CCCN(C)C)C(=O)c3ccc(C)cc3)n2)cc1 do in these assays?
TRPC4 PAM: inactive; TRPC4 act: inactive; TRPC6 inh: -6.5*; TRPC4 inh: inactive; TRPC6 act: inactive; HEK293 MPD ctr-2: inactive; HEK293 MPD ctr 2-2: inactive; TRPC4 ctr mod: inactive; TRPC4/MOR inh 2: 82%*; TRPC6 block conf: 56%*; TRPC6 act confirm: inactive

How did CCOC(=O)Cn1c2c(c(=N)c3c1CCC3)CCC2 do in these assays?
TRPC4 PAM: inactive; TRPC4 act: inactive; TRPC6 inh: inactive; TRPC4 inh: inactive; TRPC6 act: inactive

Results for CC(C)COc1ccc(Br)cc1CNC(C)(C)C ?
TRPC4 PAM: inactive; TRPC4 act: inactive; TRPC6 inh: -8.8*; TRPC4 inh: inactive; TRPC6 act: inactive; HEK293 MPD ctr-2: 584%*; HEK293 MPD ctr 2-2: 120%*; TRPC4 ctr mod: 128%*; TRPC4/MOR inh 2: 83%*; TRPC6 block conf: 106%*

What do the screens show for `CCCOc1ccc(CNC(=O)C2CCN(c3nnc(N4CCCC4=O)s3)CC2)cc1`?
TRPC4 PAM: inactive; TRPC4 act: inactive; TRPC6 inh: inactive; TRPC4 inh: inactive; TRPC6 act: inactive

Results for Cc1cc(OCC(=O)NC2CCN(Cc3ccccc3)CC2)c2c(C)cc(=O)oc2c1 ?
TRPC4 PAM: inactive; TRPC4 act: inactive; TRPC6 inh: -6.1*; TRPC4 inh: inactive; TRPC6 act: inactive; HEK293 MPD ctr-2: -82%*; HEK293 MPD ctr 2-2: inactive; TRPC4 ctr mod: -26%*; TRPC4/MOR inh 2: inactive; TRPC6 block conf: inactive; TRPC6 act confirm: inactive

How did Cc1cc(N2CCN(c3nc(-c4ccccc4)cs3)CC2)c2ccccc2n1 do in these assays?
TRPC4 PAM: inactive; TRPC4 act: inactive; TRPC6 inh: inactive; TRPC4 inh: inactive; TRPC6 act: inactive

Results for CCN1CCCC1CN(Cc1cc2ccc(C)cc2[nH]c1=O)C(=S)Nc1cccc(OC)c1 (configuration not stated) ?
TRPC4 PAM: inactive; TRPC4 act: inactive; TRPC6 inh: inactive; TRPC4 inh: inactive; TRPC6 act: inactive

What do the screens show for `Cn1c(-c2ccc3c(c2)OCO3)cnc1NCc1ccccc1Cl`?
TRPC4 PAM: inactive; TRPC4 act: inactive; TRPC6 inh: -5.3*; TRPC4 inh: inactive; TRPC6 act: inactive; HEK293 MPD ctr-2: inactive; HEK293 MPD ctr 2-2: inactive; TRPC4 ctr mod: inactive; TRPC4/MOR inh 2: 68%*; TRPC6 block conf: inactive; TRPC6 act confirm: inactive

Results for CCc1ccccc1N1C(=O)C2C3C=CC(CC3)C2C1=O (configuration not stated) ?
TRPC4 PAM: inactive; TRPC4 act: inactive; TRPC6 inh: inactive; TRPC4 inh: inactive; TRPC6 act: inactive

Results for COc1ccc(Nc2nc(N3CCCCC3)c3ccccc3n2)cc1 ?
TRPC4 PAM: inactive; TRPC4 act: inactive; TRPC6 inh: -7.5*; TRPC4 inh: inactive; TRPC6 act: inactive; TRPC4 spec 2: inactive; TRPC4 spec: inactive; HEK293 MPD ctr 2-1: inactive; HEK293 MPD ctr-1: inactive; TRPC6 block conf: inactive; TRPC6 act confirm: inactive

What do the screens show for `CCCCCOC(=O)c1ccc(NC(=O)c2cccc(NC(=O)c3ccccc3C(=O)O)c2)cc1`?
TRPC4 PAM: inactive; TRPC4 act: inactive; TRPC6 inh: inactive; TRPC4 inh: inactive; TRPC6 act: 14*; HEK293 MPD ctr-2: inactive; HEK293 MPD ctr 2-2: inactive; TRPC4 ctr mod: 15%*; TRPC4/MOR inh 2: inactive; TRPC6 act confirm: 200%*

What do the screens show for `Cc1oc2c(C)c3oc(=O)c(CCC(=O)NCCN4CCOCC4)c(C)c3cc2c1C`?
TRPC4 PAM: inactive; TRPC4 act: inactive; TRPC6 inh: inactive; TRPC4 inh: inactive; TRPC6 act: inactive

What do the screens show for `CC(C)c1ccc(-n2c(-c3ccccc3)c[n+]3c2CCc2ccccc2-3)cc1`?
TRPC4 PAM: inactive; TRPC4 act: inactive; TRPC6 inh: inactive; TRPC4 inh: inactive; TRPC6 act: inactive

How did CCN1C(=O)C(CC(=O)Nc2ccc(F)cc2)N(CCCN2CCN(c3ccc(F)cc3)CC2)C1=S (configuration not stated) do in these assays?
TRPC4 PAM: inactive; TRPC4 act: inactive; TRPC6 inh: -6.5*; TRPC4 inh: inactive; TRPC6 act: inactive; HEK293 MPD ctr-2: inactive; HEK293 MPD ctr 2-2: inactive; TRPC4 ctr mod: inactive; TRPC4/MOR inh 2: 47%*; TRPC6 block conf: 44%*; TRPC6 act confirm: inactive
